Active and inactive are the calls of the source. No cut-off for these calls is given here.
Tests used:
WI-38 = assay: Cytotoxicity against human WI-38 cells assessed as reduction in cell viability after 48 hrs by MTT assay; format: cell-based; conditions: WI-38, 48 h
Procedure, shortened: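 Cells from ATCC grown in DMEM with 10% FBS, insulin and 1% penicillin-streptomycin. Plated at 1.2-1.8 × 10,000 cells/well for 24 h, then exposed to compounds in DMSO vehicle for 48 h. MTT 0.5 mg/ml added for 2 h; absorbance read at 570 nm. Experiments run in triplicate.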

MCF7 [1] = assay: Induction of cell cycle arrest in human MCF7 cells assessed as cell accumulation at pre-G1 phase at IC50 concentration after 24 hrs by propidium iodide staining based flow cytometric analysis (reference value: 1.49%); format: functional
MCF7 [2] = assay: Induction of cell cycle arrest in human MCF7 cells assessed as cell accumulation at G1 phase at IC50 concentration after 24 hrs by propidium iodide staining based flow cytometric analysis (reference value: 53.77%); format: functional
MCF7 [3] = assay: Induction of cell cycle arrest in human MCF7 cells assessed as cell accumulation at S phase at IC50 concentration after 24 hrs by propidium iodide staining based flow cytometric analysis (reference value: 42.34%); format: functional
MCF7 [4] = assay: Induction of cell cycle arrest in human MCF7 cells assessed as cell accumulation at G2/M phase at IC50 concentration after 24 hrs by propidium iodide staining based flow cytometric analysis (reference value: 3.89%); format: functional
MCF7 [5] = assay: Induction of cell cycle arrest in human MCF7 cells assessed as cell increase in accumulation at G2/M phase at IC50 concentration after 24 hrs by propidium iodide staining based flow cytometric analysis; format: functional
MCF7 [6] = assay: Induction of apoptosis in human MCF7 cells assessed as increase in early apoptotic cells at IC50 concentration after 24 hrs by annexin-V-FITC/PI staining based flow cytometric analysis; format: functional
MCF7 [7] = assay: Induction of apoptosis in human MCF7 cells assessed as increase in late apoptotic cells at IC50 concentration after 24 hrs by annexin-V-FITC/PI staining based flow cytometric analysis; format: functional
MCF7 [8] = assay: Induction of apoptosis in human MCF7 cells assessed as increase in caspace-3 protein expression at IC50 concentration after 24 hrs by ELISA; format: functional
Procedure, shortened: (§1)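 Cells treated at IC50 for 24 h and lysed in cell extraction buffer. Lysate diluted in standard diluent buffer and human caspase-3, -7, -9, Bax and Bcl-2 quantified by immunoassay kit (pg/mL). Fold change calculated against untreated control cells.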

MCF7 [9] = assay: Induction of apoptosis in human MCF7 cells assessed as increase in caspace-7 protein expression at IC50 concentration after 24 hrs by ELISA; format: functional; procedure, shortened: as §1
MCF7 [10] = assay: Induction of apoptosis in human MCF7 cells assessed as increase in caspace-9 protein expression at IC50 concentration after 24 hrs by ELISA; format: functional; procedure, shortened: as §1
MCF7 [11] = assay: Induction of apoptosis in human MCF7 cells assessed as increase in Bax protein expression at IC50 concentration after 24 hrs by ELISA; format: functional; procedure, shortened: as §1
MCF7 [12] = assay: Induction of apoptosis in human MCF7 cells assessed as decrease in Bcl-2 protein expression at IC50 concentration after 24 hrs by ELISA; format: functional; procedure, shortened: as §1
MCF7 [13] = assay: Induction of apoptosis in human MCF7 cells assessed as increase in Bax/Bcl-2 ratio at IC50 concentration after 24 hrs by ELISA; format: functional, cell-based; procedure, shortened: as §1
[14] = target: T1, Receptor tyrosine-protein kinase erbB-2 (Homo sapiens, UniProt P04626); assay: Inhibition of HER2 (unknown origin) at 10 uM relative to control
T1 sequence (P04626 whole entry): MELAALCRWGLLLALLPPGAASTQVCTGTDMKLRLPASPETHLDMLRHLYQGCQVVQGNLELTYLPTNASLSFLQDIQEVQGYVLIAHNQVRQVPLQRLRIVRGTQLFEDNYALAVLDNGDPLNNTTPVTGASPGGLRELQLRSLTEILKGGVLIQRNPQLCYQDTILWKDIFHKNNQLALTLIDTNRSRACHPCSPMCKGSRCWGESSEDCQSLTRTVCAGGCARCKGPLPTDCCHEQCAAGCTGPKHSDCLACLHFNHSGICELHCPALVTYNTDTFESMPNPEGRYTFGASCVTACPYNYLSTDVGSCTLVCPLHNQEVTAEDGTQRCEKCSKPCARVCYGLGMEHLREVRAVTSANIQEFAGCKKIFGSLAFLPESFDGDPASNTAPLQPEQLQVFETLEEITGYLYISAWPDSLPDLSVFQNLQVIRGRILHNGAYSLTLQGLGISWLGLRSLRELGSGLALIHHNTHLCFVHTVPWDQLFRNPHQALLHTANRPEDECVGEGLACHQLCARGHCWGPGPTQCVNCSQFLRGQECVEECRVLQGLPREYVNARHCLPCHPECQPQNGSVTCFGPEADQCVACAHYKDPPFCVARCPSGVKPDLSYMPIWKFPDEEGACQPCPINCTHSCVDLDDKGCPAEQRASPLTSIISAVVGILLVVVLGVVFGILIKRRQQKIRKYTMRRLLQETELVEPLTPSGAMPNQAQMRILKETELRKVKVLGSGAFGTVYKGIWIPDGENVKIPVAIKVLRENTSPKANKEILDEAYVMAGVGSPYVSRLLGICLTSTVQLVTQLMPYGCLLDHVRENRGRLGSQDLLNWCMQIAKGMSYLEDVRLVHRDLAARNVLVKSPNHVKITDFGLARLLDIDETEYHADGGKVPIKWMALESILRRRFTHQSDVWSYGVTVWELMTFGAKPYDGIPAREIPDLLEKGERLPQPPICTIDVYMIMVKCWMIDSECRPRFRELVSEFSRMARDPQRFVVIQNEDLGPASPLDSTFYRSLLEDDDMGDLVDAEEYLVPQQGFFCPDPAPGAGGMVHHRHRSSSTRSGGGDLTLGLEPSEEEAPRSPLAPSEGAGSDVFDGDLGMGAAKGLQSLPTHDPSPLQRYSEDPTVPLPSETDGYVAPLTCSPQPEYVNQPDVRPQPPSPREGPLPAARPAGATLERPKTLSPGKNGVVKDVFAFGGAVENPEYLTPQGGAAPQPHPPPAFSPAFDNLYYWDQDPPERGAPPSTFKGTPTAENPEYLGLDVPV
Procedure, shortened: (§2)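 Cell-free immunoassay kit measuring EGFR T790M/HER2 kinase inhibition. Percent inhibition screened at 10 µM. IC50 obtained from four concentrations (0.01-10 µM) by fitting E(%) = Emax/(1+[I]/ID50) to a dose-response curve. Mean of two independent replicates.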

[15] = target: Epidermal growth factor receptor (Homo sapiens, UniProt P00533, T790M); assay: Inhibition of EGFR T790M mutant (unknown origin)
Sequence of Epidermal growth factor receptor (P00533 25-1210 T790M limits assumed): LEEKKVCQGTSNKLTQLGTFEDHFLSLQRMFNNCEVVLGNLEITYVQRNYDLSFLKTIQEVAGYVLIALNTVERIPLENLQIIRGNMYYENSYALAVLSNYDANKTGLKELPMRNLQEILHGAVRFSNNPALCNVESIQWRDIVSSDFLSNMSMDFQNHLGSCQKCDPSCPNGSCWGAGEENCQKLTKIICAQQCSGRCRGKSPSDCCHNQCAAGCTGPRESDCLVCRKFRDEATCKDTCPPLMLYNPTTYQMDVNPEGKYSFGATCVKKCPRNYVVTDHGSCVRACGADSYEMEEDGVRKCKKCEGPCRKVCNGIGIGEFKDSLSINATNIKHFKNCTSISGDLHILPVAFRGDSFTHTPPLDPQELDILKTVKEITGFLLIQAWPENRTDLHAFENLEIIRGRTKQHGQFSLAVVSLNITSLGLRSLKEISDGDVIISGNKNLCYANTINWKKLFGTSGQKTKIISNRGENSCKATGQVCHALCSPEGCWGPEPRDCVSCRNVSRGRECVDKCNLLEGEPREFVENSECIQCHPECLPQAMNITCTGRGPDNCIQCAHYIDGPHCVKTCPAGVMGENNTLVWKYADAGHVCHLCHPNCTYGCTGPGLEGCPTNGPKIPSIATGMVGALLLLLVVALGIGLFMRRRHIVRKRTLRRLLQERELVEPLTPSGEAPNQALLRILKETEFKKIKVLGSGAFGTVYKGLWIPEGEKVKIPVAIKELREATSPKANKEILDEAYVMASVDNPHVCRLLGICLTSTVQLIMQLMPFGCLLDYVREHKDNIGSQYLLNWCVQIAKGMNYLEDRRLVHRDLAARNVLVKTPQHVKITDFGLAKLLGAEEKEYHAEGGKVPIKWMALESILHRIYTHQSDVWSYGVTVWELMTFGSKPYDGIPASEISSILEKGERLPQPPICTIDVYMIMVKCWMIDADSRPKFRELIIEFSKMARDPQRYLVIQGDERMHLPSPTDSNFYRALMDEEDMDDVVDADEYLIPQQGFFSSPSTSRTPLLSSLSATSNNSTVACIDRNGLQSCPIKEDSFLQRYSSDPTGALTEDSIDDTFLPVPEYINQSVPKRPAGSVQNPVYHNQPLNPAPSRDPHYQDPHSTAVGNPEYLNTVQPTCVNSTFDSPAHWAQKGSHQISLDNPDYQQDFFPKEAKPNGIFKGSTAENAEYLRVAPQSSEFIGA

[16] = target: T1, Receptor tyrosine-protein kinase erbB-2; assay: Inhibition of HER2 (unknown origin); procedure, shortened: as §2
Mus musculus [17] = assay: Anticonvulsant activity against mouse model of LiCa/pilocarpine-induced status epilepticus assessed as mean power frequency at 20 mg/kg, po for 10 days by EEG method relative to control; format: functional; conditions: time 10 day
Procedure, shortened: (§3)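 Male mice (20-30 g), five per group, dosed orally once daily for 10 days. Status epilepticus was then induced with LiCa (3 mEq/kg i.p.), atropine sulfate (1 mg/kg i.p.) 30 min before pilocarpine, and pilocarpine HCl (300 mg/kg i.p.) 2 h after LiCa. Normal controls received oral distilled water. Comparators were untreated SE, phenytoin and lamotrigine. One-way ANOVA with Tukey post-hoc; mean ± SD.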

Mus musculus [18] = assay: Anticonvulsant activity against mouse model of LiCa/pilocarpine-induced status epilepticus assessed as spectral edge frequency at 20 mg/kg, po for 10 days by EEG method relative to control; format: functional; conditions: time 10 day; procedure, shortened: as §3
Mus musculus [19] = assay: Anticonvulsant activity against mouse model of LiCa/pilocarpine-induced status epilepticus assessed as total power at 20 mg/kg, po for 10 days by EEG method relative to control; format: functional; conditions: time 10 day; procedure, shortened: as §3
Mus musculus [20] = assay: Anticonvulsant activity against mouse model of LiCa/pilocarpine-induced status epilepticus assessed as amplitude at 20 mg/kg, po for 10 days by EEG method relative to control; format: functional; conditions: time 10 day; procedure, shortened: as §3
Mus musculus [21] = assay: Anticonvulsant activity against mouse model of LiCa/pilocarpine-induced status epilepticus assessed as amplitude density at 20 mg/kg, po for 10 days by EEG method relative to control; format: functional; conditions: time 10 day; procedure, shortened: as §3
Mus musculus [22] = assay: Anticonvulsant activity against mouse model of LiCa/pilocarpine-induced status epilepticus assessed as power pV2 at 20 mg/kg, po for 10 days by EEG method relative to control; format: functional; conditions: time 10 day; procedure, shortened: as §3
Mus musculus [23] = assay: Anticonvulsant activity against mouse model of LiCa/pilocarpine-induced status epilepticus assessed as total power density at 20 mg/kg, po for 10 days by EEG method relative to control; format: functional; conditions: time 10 day; procedure, shortened: as §3
Mus musculus [24] = assay: Anticonvulsant activity against mouse model of LiCa/pilocarpine-induced status epilepticus assessed as delta at 20 mg/kg, po for 10 days by EEG method relative to control; format: functional; conditions: time 10 day; procedure, shortened: as §3
Mus musculus [25] = assay: Anticonvulsant activity against mouse model of LiCa/pilocarpine-induced status epilepticus assessed as theta at 20 mg/kg, po for 10 days by EEG method relative to control; format: functional; conditions: time 10 day; procedure, shortened: as §3
Mus musculus [26] = assay: Anticonvulsant activity against mouse model of LiCa/pilocarpine-induced status epilepticus assessed as alpha at 20 mg/kg, po for 10 days by EEG method relative to control; format: functional; conditions: time 10 day; procedure, shortened: as §3
Mus musculus [27] = assay: Anticonvulsant activity against mouse model of LiCa/pilocarpine-induced status epilepticus assessed as MDA level in brain at 20 mg/kg, po for 10 days by calorimetric method relative to control; format: functional; conditions: time 10 day; procedure, shortened: as §3
Mus musculus [28] = assay: Anticonvulsant activity against mouse model of LiCa/pilocarpine-induced status epilepticus assessed as GSH level in brain at 20 mg/kg, po for 10 days by calorimetric method relative to control; format: functional; conditions: time 10 day; procedure, shortened: as §3
Mus musculus [29] = assay: Anticonvulsant activity against mouse model of LiCa/pilocarpine-induced status epilepticus assessed as GABA level in brain at 20 mg/kg, po for 10 days by ELISA relative to control; format: functional; conditions: time 10 day; procedure, shortened: as §3
Mus musculus [30] = assay: Anticonvulsant activity against mouse model of LiCa/pilocarpine-induced status epilepticus assessed as Glutamate level in brain at 20 mg/kg, po for 10 days by ELISA relative to control; format: functional; conditions: time 10 day; procedure, shortened: as §3
MCF7 [31] = assay: Induction of apoptosis in human MCF7 cells assessed as late apoptotic cells at IC50 concentration after 24 hrs by annexin-V-FITC/PI staining based flow cytometric analysis (reference value: 0.47%)
MCF7 [32] = assay: Induction of apoptosis in human MCF7 cells assessed as early apoptotic cells at IC50 concentration after 24 hrs by annexin-V-FITC/PI staining based flow cytometric analysis (reference value: 0.84%)

inhibition [14]: 86.7%
IC50 [15]: 227 nM
IC50 [16]: 866 nM
Compound: COc1ccc(/C=C2/N=C(c3ccc(Cl)cc3)N(C(=O)Cc3nc4c(c(C)nn4-c4ccccc4)c(=O)[nH]3)NC2=O)cc1
IC50 (WI-38): 54.9 nM
Activity (MCF7 [1]): 22.12%
Activity (MCF7 [2]): 25.09%
Activity (MCF7 [3]): 28.34%
Activity (MCF7 [4]): 46.57%
fold change (FC) (MCF7 [5]): 11.97
fold change (FC) (MCF7 [6]): 5.6
fold change (FC) (MCF7 [7]): 29.5
fold change (FC) (MCF7 [8]): 12
fold change (FC) (MCF7 [9]): 7.9
fold change (FC) (MCF7 [10]): 22.9
fold change (FC) (MCF7 [11]): 5.6
fold change (FC) (MCF7 [12]): 3.4
Activity (MCF7 [13]): Active
Activity (Mus musculus [17]): -28.59%
Activity (Mus musculus [18]): -20.21%
Activity (Mus musculus [19]): 13.12%
Activity (Mus musculus [20]): 47.56%
Activity (Mus musculus [21]): 67.48%
Activity (Mus musculus [22]): 132.38%
Activity (Mus musculus [23]): 174.78%
Activity (Mus musculus [24]): 258.15%
Activity (Mus musculus [25]): 55.17%
Activity (Mus musculus [26]): 28.04%
Activity (Mus musculus [27]): -50%
Activity (Mus musculus [28]): 179.51%
Activity (Mus musculus [29]): 71.54%
Activity (Mus musculus [30]): -36.07%
Activity (MCF7 [31]): 13.9%
Activity (MCF7 [32]): 4.98%

Source: ChEMBL document CHEMBL4732181, “Pyrazolo[3,4-d]pyrimidine-based dual EGFR T790M/HER2 inhibitors: Design, synthesis, structure-activity relationship and biological activity as potential antitumor and anticonvulsant agents” (Eur J Med Chem, 2021)
